# Data as given in ChEMBL document CHEMBL1153722, “Design, synthesis, and characterization of peptide-based rab geranylgeranyl transferase inhibitors” (J Med Chem, 2009).
# Square brackets hold non-standard residues; d marks the D form. Peptide text beside a SMILES is read from it. * marks the point of attachment. NMeY = CN[C@@H](Cc1ccc(O)cc1)C(=O)O; Hydrocinnamoyl = O=C(CCc1ccccc1)*; Palmitoyl = CCCCCCCCCCCCCCCC(=O)*; NMeF = CN[C@@H](Cc1ccccc1)C(=O)O; Undecanoyl = CCCCCCCCCCC(=O)*; pGlu = O=C1CC[C@@H](C(=O)O)N1; Ac6c = NC1(C(=O)O)CCCCC1; Cbz = O=C(OCc1ccccc1)*; NHPh = c1ccc(N*)cc1
# Species on record: Rattus norvegicus
# Assay: Inhibition of rat recombinant Rab geranylgeranyltransferase at 100 uM in presence of canine Rab7 and rat REP1 NBD-FPP based continuous fluorimetric assay
# Method in brief: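 Continuous fluorometric assay in 96/384-well format: 3 μM Rab7, 3 μM REP1, 9 μM NBD-FPP and 400 nM RabGGTase, with or without inhibitor. […] IC50 was calculated from three independent measurements.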
row,SMILES,inhibition
1,CC(C)C[C@H](NC(=O)/C=C/c1ccccc1)C(=O)N[C@@H](Cc1ccccc1)C(=O)N[C@@H](Cc1ccccc1)C(=O)NC1CCCCC1,-4%
2,CCCCCCCCCCC(=O)N[C@@H](Cc1c[nH]cn1)C(=O)N[C@@H](Cc1c[nH]cn1)C(=O)N[C@@H](Cc1ccc(O)cc1)C(=O)OC (Undecanoyl-His-His-Tyr-OMe),64%
3,CCCCCCCCCCCCCC(=O)N[C@@H](Cc1ccc(O)cc1)C(=O)N[C@@H](Cc1ccc(O)cc1)C(=O)N[C@@H](Cc1ccc(O)cc1)C(=O)NC1CCCCC1,93%
4,O=C(CNC(=O)c1coc(-c2ccccc2)n1)NCC(=O)N[C@@H](Cc1c[nH]cn1)C(=O)Nc1ccc(F)cc1F,112%
5,CCCCCCCCCCCCCCCC(=O)N[C@@H](Cc1ccc(O)cc1)C(=O)N[C@@H](Cc1ccc(O)cc1)C(=O)N[C@@H](Cc1ccc(O)cc1)C(=O)OC (Palmitoyl-Tyr-Tyr-Tyr-OMe),49%
6,CCCCCCCCCCCNC(=O)[C@H](Cc1ccc(O)cc1)NC(=O)CNC(=O)[C@H](Cc1ccc(O)cc1)NC(=O)CCc1ccc(F)cc1,88%
7,O=C(CNC(=O)c1csc(-c2ccccc2)n1)N[C@@H](Cc1ccccc1)C(=O)N[C@@H](Cc1cn(C(c2ccccc2)(c2ccccc2)c2ccccc2)cn1)C(=O)O,71%
8,O=C(N[C@@H](Cc1c[nH]cn1)C(=O)N[C@@H](Cc1ccc(O)cc1)C(=O)N[C@@H](Cc1ccccc1)C(=O)O)OCc1ccccc1 (Cbz-His-Tyr-Phe-OH),39%
9,CN(C(=O)[C@H](Cc1cnc[nH]1)NC(=O)OCc1ccccc1)[C@@H](Cc1ccc(O)cc1)C(=O)N(C)[C@@H](Cc1ccccc1)C(=O)O (Cbz-His-[NMeY]-[NMeF]-OH),54%
10,O=C(CCc1ccc(F)cc1)N[C@@H](Cc1ccc(O)cc1)C(=O)NCC(=O)N[C@@H](Cc1ccc(O)cc1)C(=O)NCc1ccc(F)cc1F,89%
11,CCCCOC(=O)[C@H](Cc1ccc(O)cc1)NC(=O)CNC(=O)[C@H](Cc1ccc(O)cc1)NC(=O)c1ccc(F)cc1,76%
12,CC(C)C[C@H](NC(=O)/C=C/c1ccccc1)C(=O)N[C@@H](Cc1ccccc1)C(=O)N[C@@H](Cc1ccccc1)C(=O)O,75%
13,O=C(CCNC(=O)[C@H](Cc1c[nH]cn1)NC(=O)OCc1ccccc1)N[C@@H](Cc1ccc(O)cc1)C(=O)Nc1nccs1,73%
14,C[C@H](NC(=O)c1coc(-c2ccccc2)n1)C(=O)NCC(=O)N[C@@H](Cc1c[nH]cn1)C(=O)Nc1ccc(F)cc1F,76%
15,COC(=O)[C@H](Cc1ccc(O)cc1)NC(=O)CNC(=O)[C@H](Cc1ccc(O)cc1)NC(=O)CCc1ccc(F)cc1,90%
16,O=C(CNC(=O)[C@H](Cc1c[nH]cn1)NC(=O)c1coc(-c2ccccc2)n1)N[C@@H](Cc1c[nH]c2ccccc12)C(=O)O,69%
17,O=C(CNC(=O)[C@H](Cc1c[nH]cn1)NC(=O)OCc1ccccc1)N[C@@H](Cc1ccc(O)cc1)C(=O)NCC(O)CO (stereo not given in full),74%
18,CCCCCCCCCCCCCC(=O)N[C@@H](Cc1ccc(O)cc1)C(=O)N[C@@H](Cc1ccc(O)cc1)C(=O)N[C@@H](Cc1ccc(O)cc1)C(=O)Nc1ccc(N2CCOCC2)cc1,94%
19,COC(=O)[C@H](CO)NC(=O)CNC(=O)[C@H](CO)NC(=O)/C=C/c1ccc(F)cc1,63%
20,CCCCCCCCCCOc1ccc(C(=O)N[C@@H](Cc2c[nH]c3ccccc23)C(=O)N[C@@H](Cc2c[nH]cn2)C(=O)N[C@@H](Cc2c[nH]cn2)C(=O)OC)cc1,56%

row,SMILES,inhibition
1,C=CCCCOC(=O)[C@H](CCC(N)=O)NC(=O)[C@H](Cc1ccccc1)NC(=O)[C@@H](NC(=O)/C=C/c1ccccc1)[C@@H](C)O,102%
2,O=C(CCc1ccccc1)N[C@@H](CO)C(=O)N[C@@H](Cc1ccccc1)C(=O)N[C@@H](CO)C(=O)Nc1ccccc1 (Hydrocinnamoyl-Ser-Phe-Ser-NHPh),89%
3,NC(=O)CC[C@H](NC(=O)[C@H](Cc1ccccc1)NC(=O)CNC(=O)CCc1ccccc1)C(=O)Nc1ccccc1 (Hydrocinnamoyl-Gly-Phe-Gln-NHPh),80%
4,COC(=O)[C@H](CCC(N)=O)NC(=O)[C@H](Cc1ccccc1)NC(=O)[C@@H](NC(=O)/C=C/c1ccccc1)[C@@H](C)O,92%
5,CCCCCCCCCCCOc1ccc(C(=O)N[C@@H](Cc2c[nH]cn2)C(=O)N[C@@H](Cc2ccc(O)cc2)C(=O)N[C@@H](Cc2ccccc2)C(=O)O)cc1,75%
6,O=C(/C=C/c1ccc(F)cc1)N[C@@H](CO)C(=O)N[C@@H](Cc1ccccc1)C(=O)N[C@@H](CO)C(=O)Nc1ccc(F)c(Cl)c1,89%
7,CC(=O)Nc1cc(C(=O)N2CCC[C@H]2C(=O)N[C@@H](C(=O)N[C@@H](CCC(=O)O)C(=O)NC2CCCCC2)C(C)C)ccc1[N+](=O)[O-],117%
8,CC(C)C[C@H](NC(=O)[C@H](CO)NC(=O)[C@H](Cc1ccccc1)NC(=O)/C=C/c1ccc(F)cc1)C(=O)NNc1ccccc1,95%
9,CCCCCCCCCCC(=O)N[C@@H](Cc1c[nH]cn1)C(=O)N[C@@H](Cc1ccccc1)C(=O)N[C@@H](Cc1ccc(O)cc1)C(=O)NOC(C)(C)C,76%
10,O=C(N[C@@H](CO)C(=O)N[C@@H](Cc1ccccc1)C(=O)N[C@@H](CO)C(=O)Nc1ccc(F)cc1F)C(Br)C(Br)c1ccc(F)cc1 (stereo not given in full),94%
11,CC(C)C[C@H](NC(=O)[C@H](COC(C)(C)C)NC(=O)[C@H](Cc1ccccc1)NC(=O)/C=C/c1ccc(F)cc1)C(N)=O,83%
12,CC(C)C[C@H](NC(=O)/C=C/c1ccccc1)C(=O)N[C@@H](Cc1ccc(Br)cc1)C(=O)N[C@@H](Cc1ccccc1)C(=O)OCc1ccccc1,55%
13,CN(CCc1ccccn1)C(=O)[C@H](Cc1ccc(O)cc1)NC(=O)CNC(=O)[C@H](Cc1c[nH]cn1)NC(=O)OCc1ccccc1,85%
14,O=C(CNC(=O)[C@H](Cc1ccccc1)NC(=O)c1csc(-c2cccs2)n1)N[C@@H](CO)C(=O)Nc1nccs1,124%
15,NCCCCNC(=O)[C@H](Cc1ccc(O)cc1)NC(=O)CNC(=O)[C@H](Cc1ccc(O)cc1)NC(=O)c1ccc(F)cc1,88%
16,O=C(CNC(=O)[C@H](Cc1c[nH]cn1)NC(=O)OCc1ccccc1)N[C@@H](Cc1ccc(O)cc1)C(=O)Nc1nccs1,82%
17,CCCCCCCCCC(=O)N[C@@H](Cc1c[nH]cn1)C(=O)N[C@@H](Cc1cnc[nH]1)C(=O)N[C@@H](Cc1ccc(O)cc1)C(=O)OCCN,29%
18,CC(C)C[C@H](NC(=O)[C@@H]1CCCN1C(=O)/C=C/c1ccccc1)C(=O)N[C@@H](Cc1ccccc1)C(=O)NCc1ccc(F)cc1F,26%
19,CCC/C=C\c1ccccc1/C=C/C(=O)N[C@H](Cc1ccc(O)cc1)C(=O)N(C)[C@@H](Cc1ccc(OC)cc1)C(=O)N(C)[C@@H](Cc1ccccc1)C(=O)OCc1cnc(C)s1,97%
20,C=CCCCCCCCCCOC(=O)[C@H](CO)NC(=O)CNC(=O)[C@H](Cc1ccccc1)NC(=O)c1coc(-c2ccccc2)n1,5%

row,SMILES,inhibition
1,O=C(/C=C/c1ccc(F)cc1)N[C@@H](CO)C(=O)N[C@@H](Cc1ccccc1)C(=O)N[C@@H](CO)C(=O)Nc1ccc(F)cc1F,92%
2,CCOC(=O)[C@H](CCC(N)=O)NC(=O)[C@H](Cc1ccccc1)NC(=O)[C@H](C)NC(=O)CCc1ccccc1 (Hydrocinnamoyl-Ala-Phe-Gln-OEt),107%
3,O=C(CCc1ccc(F)cc1)N[C@@H](Cc1ccc(O)cc1)C(=O)NCC(=O)N[C@@H](Cc1ccc(O)cc1)C(=O)OCCCl,50%
4,C[C@@H](O)[C@H](NC(=O)C(Br)C(Br)c1ccccc1)C(=O)N[C@@H](Cc1ccccc1)C(=O)N[C@@H](CCC(N)=O)C(=O)OCCCCO (stereo not given in full),60%
5,COC(=O)C1(NC(=O)[C@H](CCCCN)NC(=O)[C@H](CC(C)C)NC(=O)[C@@H]2CCC(=O)N2)CCCCC1 ([pGlu]LK[Ac6c]-OMe),98%
6,O=C(CNC(=O)[C@@H]1CCCN1C(=O)/C=C/c1ccccc1)N[C@@H](Cc1ccccc1)C(=O)NC1CCCCC1,61%
7,COC(=O)[C@H](CO)NC(=O)[C@H](Cc1c[nH]cn1)NC(=O)[C@H](CCCCN)NC(=O)CCc1ccccc1 (Hydrocinnamoyl-Lys-His-Ser-OMe),86%
8,COC(=O)[C@H](CC(C)C)NC(=O)[C@H](CO)NC(=O)[C@H](Cc1ccccc1)NC(=O)CCc1ccccc1,69%
9,O=C(CNC(=O)[C@H](Cc1cn(C(c2ccccc2)(c2ccccc2)c2ccccc2)cn1)NC(=O)c1coc(-c2ccccc2)n1)N[C@@H](Cc1c[nH]c2ccccc12)C(=O)O,74%
10,CC[C@H](C)[C@H](NC(=O)/C=C/c1ccc(F)cc1)C(=O)N[C@@H](C)C(=O)N[C@@H](CCC(N)=O)C(=O)Nc1ccc(F)c(Cl)c1,46%
11,COC(=O)[C@H](CC(C)C)NC(=O)[C@H](COC(C)(C)C)NC(=O)[C@H](Cc1ccccc1)NC(=O)CCc1ccccc1,81%
12,CCCCCCCCCCCOc1ccc(C(=O)N[C@@H](Cc2ccc(O)cc2)C(=O)N[C@@H](Cc2ccc(O)cc2)C(=O)N[C@@H](Cc2ccc(O)cc2)C(=O)NCc2ccc(F)cc2F)cc1,99%
13,CCCCCCCCCCOc1ccc(C(=O)N[C@@H](Cc2c[nH]cn2)C(=O)N[C@@H](Cc2c[nH]cn2)C(=O)N[C@@H](CO)C(=O)OCCN)cc1,70%
14,O=C(CCc1ccccc1)N[C@@H](CO)C(=O)N[C@@H](Cc1ccccc1)C(=O)N[C@@H](CO)C(=O)Nc1ccc(N2CCOCC2)cc1,95%
15,COC(=O)[C@H](CO)NC(=O)CNC(=O)[C@H](Cc1ccccc1)NC(=O)C1COC(c2ccccc2)=N1 (stereo not given in full),136%
16,CCCCCCCCCCCOc1ccc(C(=O)N[C@@H](Cc2ccc(O)cc2)C(=O)N[C@@H](Cc2ccc(O)cc2)C(=O)N[C@@H](Cc2ccc(O)cc2)C(=O)NCCCn2ccnc2)cc1,48%
17,COC(=O)[C@H](Cc1ccc(O)cc1)NC(=O)CNC(=O)[C@H](Cc1ccc(O)cc1)NC(=O)c1ccc(F)cc1,93%
18,C=CCOC(=O)[C@H](Cc1c[nH]cn1)NC(=O)[C@H](Cc1ccccc1)NC(=O)CNC(=O)C1COC(c2ccccc2)=N1 (stereo not given in full),106%
19,COC(=O)[C@H](CC(C)C)NC(=O)[C@H](CO)NC(=O)[C@H](Cc1ccccc1)NC(=O)c1ccc(-c2ccccc2)cc1,94%
20,CC(C)CCNC(=O)[C@H](CO)NC(=O)CNC(=O)[C@H](CO)NC(=O)/C=C/c1ccc(F)cc1,85%
